Data taken from ChEMBL document CHEMBL3784931, “Synthesis and evaluation of novel angiotensin II receptor 1 antagonists as anti-hypertension drugs” (Bioorg Med Chem, 2016).
Calls of active or inactive are those of the source. No cut-off for these calls is given here.

System: Rattus norvegicus
Assay: Antihypertensive activity in spontaneous hypertensive rat model assessed as reduction in mean blood pressure at 10 mg/kg, po administered for 2 hrs
Assay type: functional, organism-based
Summary of the method: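 Male SHRs were randomized, n = 6 per group. Compound was suspended in DMSO/oleic acid (1:4) and given by oral gavage; vehicle controls got the same volume of solvent. SBP and DBP were recorded in conscious animals by noninvasive tail-artery manometry. MBP = (SBP − DBP)/3 + DBP. Data are mean ± SEM, with p < 0.05 taken as significant.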

CCCCc1nc(Cl)c(CO)n1Cc1ccc(-c2ccccc2-c2nnn[nH]2)cc1
Activity: Active
